Source: ChEMBL document CHEMBL1150201, “Verbascoside isolated from Lantana camara, an inhibitor of protein kinase C” (J Nat Prod, 1991)
The source made the active and inactive calls. No cut-off for these calls is given here.

What was measured:
L1210 [1] = assay: Cytotoxicity against mouse L1210 cells at 25 uM by MTT assay; assay type: functional, cell-based
How it was run: (§1)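 MTT colorimetric assay after Mosmann, measuring reduction of the tetrazolium to blue formazan by viable cells, read photometrically. Treated cells were compared with the same number of untreated cells.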

L1210 [2] = assay: Antiproliferative activity against mouse L1210 cells after 48 hrs by coulter counting analysis; assay type: functional, cell-based; conditions: L1210, 48 h
How it was run: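 L1210 cells seeded at 10^4 per well in DMEM with 10% fetal calf serum, 4 mM glutamine and penicillin/streptomycin, with compound added from DMSO. Grown 2 days at 37° in 5% CO₂, then counted in a Coulter counter. Cultures were logarithmically growing at plating; n = 6. IC₅₀ taken from linear regression lines.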

[3] = molecular target: T1, Protein kinase C (PKC) (Rattus norvegicus) (UniProt P05696+P68403+P09216+P63319+P09215+Q64617+Q9WTQ0+P09217); assay: Inhibition of rat brain PKC catalytic domain using histone type 3-S as substrate by noncompetitive Lineweaver-Burke plot analysis
How it was run: (§2)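 Catalytic fragment made by incubating PKC for 10 min at 30° with 1 µg/ml trypsin, giving calcium- and lipid-independent activity. It was then assayed in the mixed-micelle histone phosphorylation assay, varying ATP or histone.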

[4] = molecular target: T1, Protein kinase C (PKC) (Rattus norvegicus); assay: Displacement of [3H]PDBu from rat brain PKC at 1 mM by scintillation counting
How it was run: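 PKC incubated 1 h at 30° in 250 µl of 50 mM Tris/HCl pH 7.4 with 1 mM CaCl₂, 39.2 nM [³H]-PDBu and 50 µg/ml PKC, plus compound. Nonspecific binding defined with 100-fold excess unlabelled PDBu. Diluted with ice-cold buffer, filtered on glass fiber, washed 3 times, bound radioactivity by scintillation counting.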

Protein kinase C (PKC) [5] = assay: (§3) Inhibition of rat brain PKC by mixed micellar assay
How it was run: (§4)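 PKC purified from rat brain, 0.5 µg per tube. Medium was 20 mM Tris/HCl pH 7.5, 10 mM MgCl₂, 200 µg/ml histone IIIS, micelles of 700 µM phosphatidylserine and 180 µM 1,2-dioleine in 0.3% Triton X-100, 0.2 mM CaCl₂, 100 µM ATP with [γ-³²P]-ATP and compound in DMSO. After 3 min at 30°, TCA-precipitated material was filtered and counted. Activity without micelles/CaCl₂ subtracted; 6 replicates.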

[6] = molecular target: T1, Protein kinase C (PKC) (Rattus norvegicus); assay: as §3; how it was run: as §4
LSTRA = assay: Inhibition of protein tyrosine kinase in mouse LSTRA cells assessed as formation of [32P]phosphotyrosine at 100 uM by gel electrophoresis; assay type: cell-based
Protein kinase C (PKC) [7] = assay: Inhibition of rat brain PKC using histone type 3-S as substrate by noncompetitive Lineweaver-Burke plot analysis
Protein kinase C (PKC) [8] = assay: Inhibition of rat brain PKC catalytic domain by mixed micellar assay; how it was run: as §2
Protein kinase C (PKC) [9] = assay: Displacement of [gamma32P]ATP from rat brain PKC by competitive Lineweaver-Burke plot analysis
How it was run: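 Rat brain PKC (0.5 µg) in the mixed-micelle assay with histone fixed at 200 µg/ml and ATP varied. Inhibitor levels were 0, 5, 10 and 15 µM. Data were analysed as double-reciprocal plots. Apparent Ki came from line intersections by unweighted least-squares fit.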

L1210 [10] = assay: Cytotoxicity against mouse L1210 cells at 10 uM by MTT assay; assay type: functional, cell-based; how it was run: as §1
[11] = Inhibition of PKA at 100 uM
[12] = molecular target: T1, Protein kinase C (PKC) (Rattus norvegicus); assay: Displacement of [gamma32P]ATP from rat brain PKC catalytic domain by competitive Lineweaver-Burke plot analysis; how it was run: as §2

Row | IC50 (L1210 [2]) [µM] | Activity [3] | inhibition [4] [%] | IC50 (Protein kinase C (PKC) [5]) [µM] | Activity [6] | Ki (Protein kinase C (PKC) [7]) [µM] | IC50 (Protein kinase C (PKC) [8]) [µM] | Ki (Protein kinase C (PKC) [9]) [µM] | inhibition [11] [%] | Activity [12] | Structure (SMILES) | Activity (L1210 [1]) | inhibition (LSTRA) [%] | Activity (L1210 [10])
1 | 23.5 |  |  |  |  |  |  |  |  |  | C[C@H]1CNCCN1S(=O)(=O)c1cccc2cnccc12 | inactive |  | 
2 | 13 | Active | 9 | 25 | Dose-dependent effect | 28 | 21 | 22 | < 10 | Active | C[C@@H]1O[C@@H](O[C@@H]2[C@@H](O)[C@H](OCCc3ccc(O)c(O)c3)O[C@H](CO)[C@H]2OC(=O)/C=C/c2ccc(O)c(O)c2)[C@H](O)[C@H](O)[C@H]1O [ACETOSIDE] |  | < 10 | inactive
